Data as given in the array DNA melting data of Ke et al. (doi:10.1101/2024.01.08.574731).

Tests used:
[1] = folding enthalpy; higher = less favourable; fluorescence melt of hairpins on a sequencing array, two-state fit; conditions: sodium 0.088 M
In short: (§1)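 Two-state fits, bootstrapped, provided melting temperature and folding enthalpy from Cy3 fluorescence normalised to pre-quench Cy3 and to control constructs. Library hairpins with annealed Cy3 and quencher oligos were imaged on a sequenced MiSeq flow cell in 50 mM Na-HEPES pH 8.0, 25 mM NaCl, at 2.5 °C intervals up to 60 °C. Four replicates were combined with inverse-variance weighting. A 9.35 °C upward shift was applied to fitted temperatures to match UV melts.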

[2] = melting temperature; fluorescence melt of hairpins on a sequencing array, two-state fit, raised by 9.35 °C to match UV melts; conditions: sodium 0.088 M
In short: as §1

Row | Sequence | folding enthalpy [1] [kcal/mol] | Tm [2] [°C]
1 | GGATACGAAAGTAATCC ((((((....))).))) | -27 | 44.6
2 | GACAGTACGAAAGTAGTC (((..(((....)))))) | -16.2 | 31.1
3 | GCTGCGCGAAAGCACTGC ((.(.((....)).).)) | -24.2 | 53.3
4 | GATCATCTAAATGATC ((((((....)))))) | -35.9 | 47.4
5 | AACTGGAAACAGTT (((((....))))) | -16.8 | 38.8
6 | GCCCTCGAAAGAGGGGGC ((((((....)))..))) | -15.1 | 68.4
7 | GATCGTATGCACGATC ((((((....)))))) | -26.1 | 54.5
8 | GCTTCGCGAAAGCAACGC ((.(.((....)).).)) | -10 | 29.2
9 | GTCGTCTCGAAAGAGGAC (((..(((....)))))) | -21.6 | 39
10 | GCGGAGCGAAAGCCCCGC ((((.((....)).)))) | -35.3 | 68.7
11 | GAGTAGCGAAAGCTCTC (((.(((....)))))) | -17.8 | 46.2
12 | GCATTCGAAAGAACATGC ((((((....)))..))) | -15.8 | 33
13 | GCAGATGGAAACGTTTGC (((.(.(....).).))) | -12.6 | 28.9
14 | CGAGGCGGAAACGCTCG (((.(((....)))))) | -20.5 | 51
15 | GTGATCGGAAACGGTCAC ((((.((....)).)))) | -42.8 | 55
16 | GACGTAGGAAACTGCGTC ((((.((....)).)))) | -45.2 | 51.5
17 | AGTGGGAAACCACT (((((....))))) | -19.5 | 49.8
18 | GTTGCCGAAAGGCGTAAC ((((((....)))..))) | -9.66 | 34.7
19 | GGGTGGGGAAACCCACTC (.(((((....))))).) | -16.7 | 53
20 | GAGTATGAAAATACTC ((((((....)))))) | -36.5 | 50.3
21 | GTCAGGGGAAACTCTGGC (.(((.(....).))).) | -24.5 | 36.4
22 | GTGATCGAAAGATACCAC ((((((....)))..))) | -10.5 | 26.6
23 | GACACACCGAAAGGTGTC (((..(((....)))))) | -8 | 37.3

Row | Sequence | folding enthalpy [1] [kcal/mol] | Tm [2] [°C]
24 | GCTCCCACGAAAGTGAGC (((..(((....)))))) | -17.1 | 40.2
25 | GATCATAGTCATGATC ((((((....)))))) | -32.9 | 47.2
26 | GATCAACTAATTGATC ((((((....)))))) | -28.4 | 40.8
27 | GGCAGTGGAAACGCTGTC (.(((.(....).))).) | -23.4 | 44.5
28 | GAAGGGGGAAACCTCTTC ((((.((....)).)))) | -27.7 | 43.1
29 | GACCTACGAAAGTACGTC (((.(((....))).))) | -24.6 | 36.2
30 | GGTGAAGGAAACTTCGCC ((.((((....)))).)) | -45.2 | 52.6
31 | GTAAGTCGAAAGACATAC (((.(((....))).))) | -21.5 | 38.7
32 | GCGCGGCGAAAGCCATGC ((..(((....)))..)) | -16.4 | 53.3
33 | GCGTTGGGAAACCAACAC (.(((((....))))).) | -14.4 | 42.5
34 | GCGATGCGAAAGCTCCGC (((..((....))..))) | -19.9 | 52.5
35 | GATCTCCGCGGAGATC ((((((....)))))) | -50.1 | 60.9
36 | GATCGATGGGTCGATC ((((((....)))))) | -39.7 | 57.5
37 | GTGCATGGAAACGTGCAC (((((.(....).))))) | -47 | 55.8
38 | GCGGAAACCCGC ((((....)))) | -20.9 | 50.2
39 | GATCAAACGTTGATC ((((((...)))))) | -28.1 | 39.5
40 | GGGAGGGGAAACTCTCCC (((((.(....).))))) | -31.4 | 52
41 | GTACGCGGAAACGTGTAC ((((.((....)).)))) | -28.1 | 54.6
42 | GACACGGGAAACCATGTC ((((.((....)).)))) | -32.9 | 39.9
43 | GATCGTTTACACGATC ((((((....)))))) | -45.4 | 53.8
44 | GGCCTGCCGAAAGGCGCC (((..(((....)))))) | -13.7 | 49.4
45 | GGGCGAACGAAAGTTCCC (((..(((....)))))) | -15.4 | 45.2
46 | GAATGGGGAAACCTGTTC (((..((....))..))) | -13.1 | 29.9

Row | Sequence | folding enthalpy [1] [kcal/mol] | Tm [2] [°C]
47 | GAAATTGGAAACAATTTC (((((((....))))))) | -35.8 | 51.3
48 | GATCCTACATAGGATC ((((((....)))))) | -35.5 | 52.8
49 | GATCAAATTTTGATC ((((((...)))))) | -31.4 | 43
50 | GACGGCGAAAGCCTTGTC ((((((....)))..))) | -12.3 | 43.9
51 | GCGCGGCGAAAGCCTTGC ((..(((....)))..)) | -16 | 46.1
52 | GCAATACGAAAGTAGTGC (((.(((....))).))) | -43.8 | 54.7
53 | GTGTTTGAAAAAACAC ((((((....)))))) | -38.4 | 52.9
54 | GCCTCGCGAAAGCGCTGC ((..(((....)))..)) | -10.4 | 38.5
55 | GATCTCGGAGGAGATC ((((((....)))))) | -44.4 | 55.7
56 | GTTGTTCGAAAGAAGAAC (((.(((....))).))) | -27.6 | 43.3
57 | GTCTTCGAAAGAAGAC ((((((....)))))) | -30.3 | 62.4
58 | GTCGGCCGAAAGGCGGAC (((.(((....))).))) | -27.5 | 67.8
59 | GTCGTTACGAAAGTAGAC (((..(((....)))))) | -29.1 | 44.8
60 | GGGCGCGAAAGCGGTCCC ((((((....)))..))) | -11.7 | 63.8
61 | GATCTACGGGTAGATC ((((((....)))))) | -42.6 | 51.1
62 | GATCTAGAATTAGATC ((((((....)))))) | -35 | 45.2
63 | GTTATAGCGAAAGCTAAC (((..(((....)))))) | -14.3 | 29.9
64 | GCAACACGAAAGTGTGC (((.(((....)))))) | -19 | 60.2
65 | GGGCACGAAAGTGCACCC ((((((....)))..))) | -10.8 | 58.2
66 | GTTGCGGCGAAAGCCAAC (((..(((....)))))) | -14.7 | 37.8
67 | GCGGTCGAAAGACCCCGC ((((((....)))..))) | -14.9 | 47.5
68 | GTAACCGAAAGGTTTTAC ((((((....)))..))) | -8.83 | 29.2
69 | GTTGGCCGAAAGGCAAC (((.(((....)))))) | -16.8 | 53.9

Row | Sequence | folding enthalpy [1] [kcal/mol] | Tm [2] [°C]
70 | GCTAGTGGAAACGTTAGC ((((..(....)..)))) | -20.1 | 36.4
71 | GATCAGTGAACTGATC ((((((....)))))) | -36.2 | 52.6
72 | GCCACCGAAAGGTCGGGC ((((((....)))..))) | -25.6 | 48
73 | GCGGGAGGAAACCCCCAC (.(((.(....).))).) | -10.6 | 27.7
74 | GTCGACGAAAGTCGGGAC ((((((....)))..))) | -10.5 | 39.1
75 | GATACGAAAGTATC (((((....))))) | -32.2 | 56.6
76 | GTGCTGGGAAACCGGCAC ((((.((....)).)))) | -41.1 | 61
77 | GGAGCGTCGAAAGACTCC (((..(((....)))))) | -13.7 | 31.4
78 | GTATGTGGAAACATGTAC (((..((....))..))) | -16.4 | 30.9
79 | GGTGCGGGAAACCGTACC (((.(((....))).))) | -44.7 | 58.1
80 | GATCGTTTATACGATC ((((((....)))))) | -38.7 | 57.5
81 | GCAGCCGCGAAAGCGTGC (((..(((....)))))) | -8.84 | 48.4
82 | GCTTTCGAAAGAATAGC ((((((....))).))) | -23.9 | 38.2
83 | GCGTGTGGAAACACACAC (.(((((....))))).) | -13.7 | 44.4
84 | GCTTGCGAAAGCAATAGC ((((((....)))..))) | -15.3 | 47.1
85 | GCGGATCGAAAGATCGC (((.(((....)))))) | -25.6 | 58.1
86 | GTGTGCGGAAACGCGTAC ((..(((....)))..)) | -16.3 | 43.7
87 | GTGATCGAAAGATTGCAC ((((((....)))..))) | -14.5 | 30.4
88 | GATCCTTCTGAGGATC ((((((....)))))) | -38.4 | 53.7
89 | GAAGCCGAAAGGCCTTC ((((((....))).))) | -16.2 | 48.8
90 | GGTACCGAAAGGTGTACC ((((((....)))..))) | -22.5 | 46.6
91 | GATCAGGATCTGATC ((((((...)))))) | -32.1 | 48
92 | GGCCAACGAAAGTTTGCC (((.(((....))).))) | -45.6 | 50.7
